Source: ChEMBL document CHEMBL1629690, “Development of hexadecyloxypropyl tenofovir (CMX157) for treatment of infection caused by wild-type and nucleoside/nucleotide-resistant HIV” (Antimicrob Agents Chemother, 2010)

tested on: Human immunodeficiency virus 1; test: Antiviral activity against HIV1 isolate 188 harboring reverse transcriptase T215Y/M184V mutant gene by phenosense assay relative to wild type; format: functional; conditions: not given
Procedure, shortened: (§1)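 Recombinant-virus PhenoSense HIV assay run on a panel of 30 NRTI-resistant HIV-1 mutants and two wild-type viruses. Each virus is tested across increasing drug concentrations to give an inhibition curve and EC50. Fold change is the test recombinant EC50 divided by the EC50 of the drug-sensitive wild-type reference virus.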

Row | Compound | fold change (FC)
1 | Nc1ccn([C@@H]2CS[C@H](CO)O2)c(=O)n1 [LAMIVUDINE] | >80

tested on: Human immunodeficiency virus 1; test: Antiviral activity against HIV1 isolate 204 harboring reverse transcriptase M41L/L210W/T215Y/M184V mutant gene by phenosense assay; format: functional, organism-based; conditions: Human immunodeficiency virus 1, isolate 204
Procedure, shortened: (§2)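 PhenoSense HIV recombinant virus assay: patient-derived HIV-1 with major NRTI resistance mutations tested against increasing drug concentrations to give inhibition curves. EC50 is the concentration giving 50% inhibition. Fold change is the test recombinant EC50 divided by the EC50 of a drug-sensitive wild-type reference virus. Panel of 30 NRTI-resistant isolates plus two wild-type viruses.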

Row | Compound | EC50 [µM]
2 | Nc1ccn([C@@H]2CS[C@H](CO)O2)c(=O)n1 [LAMIVUDINE] | > 300

tested on: Human immunodeficiency virus 1; test: Antiviral activity against HIV1 isolate 203 harboring reverse transcriptase M41L/L210W/T215Y/M184V mutant gene by phenosense assay relative to wild type; format: functional; conditions: not given; procedure, shortened: as §2

Row | Compound | fold change (FC)
3 | Nc1ccn([C@@H]2CS[C@H](CO)O2)c(=O)n1 [LAMIVUDINE] | >80

tested on: Human immunodeficiency virus 1; test: Antiviral activity against HIV1 isolate 206 harboring reverse transcriptase D67N/K70R mutant gene by phenosense assay; format: functional, organism-based; conditions: Human immunodeficiency virus 1, isolate 206; procedure, shortened: as §2

Row | Compound | EC50 [µM]
4 | Nc1ccn([C@@H]2CS[C@H](CO)O2)c(=O)n1 [LAMIVUDINE] | 8.1

tested on: Human immunodeficiency virus 1; test: Antiviral activity against HIV1 isolate 203 harboring reverse transcriptase M41L/L210W/T215Y/M184V mutant gene by phenosense assay; format: functional, organism-based; conditions: Human immunodeficiency virus 1, isolate 203; procedure, shortened: as §2

Row | Compound | EC50 [µM]
5 | Nc1ccn([C@@H]2CS[C@H](CO)O2)c(=O)n1 [LAMIVUDINE] | > 300

tested on: Human immunodeficiency virus 1; test: Antiviral activity against HIV1 isolate 166 harboring reverse transcriptase L74V mutant gene obtained as site-directed mutant of NL4-3 by phenosense assay; format: functional, organism-based; conditions: Human immunodeficiency virus 1, isolate 166; procedure, shortened: as §1

Row | Compound | EC50 [µM]
6 | Nc1ccn([C@@H]2CS[C@H](CO)O2)c(=O)n1 [LAMIVUDINE] | 6.1

tested on: Human immunodeficiency virus 1; test: Antiviral activity against HIV1 isolate 194 harboring reverse transcriptase M41L/T215Y/M184V mutant gene by phenosense assay; format: functional, organism-based; conditions: Human immunodeficiency virus 1, isolate 194; procedure, shortened: as §1

Row | Compound | EC50 [µM]
7 | Nc1ccn([C@@H]2CS[C@H](CO)O2)c(=O)n1 [LAMIVUDINE] | > 300

tested on: Human immunodeficiency virus 1; test: Antiviral activity against HIV1 isolate 220 harboring reverse transcriptase K70E/M184V mutant gene by phenosense assay; format: functional, organism-based; conditions: Human immunodeficiency virus 1, isolate 220; procedure, shortened: as §2

Row | Compound | EC50 [µM]
8 | Nc1ccn([C@@H]2CS[C@H](CO)O2)c(=O)n1 [LAMIVUDINE] | > 300

tested on: Human immunodeficiency virus 1; test: Antiviral activity against HIV1 isolate 058 harboring reverse transcriptase M41L/D67N/K70R/L210W/T215F/K219Q mutant gene by phenosense assay relative to wild type; format: functional; conditions: not given; procedure, shortened: as §1

Row | Compound | fold change (FC)
9 | Nc1ccn([C@@H]2CS[C@H](CO)O2)c(=O)n1 [LAMIVUDINE] | 3.7

tested on: Human immunodeficiency virus 1; test: Antiviral activity against HIV1 isolate 069 harboring reverse transcriptase D67E/T69SSG/V75M/M184V/L210W/T215Y mutant gene by phenosense assay; format: functional, organism-based; conditions: Human immunodeficiency virus 1, isolate 069; procedure, shortened: as §1

Row | Compound | EC50 [µM]
10 | Nc1ccn([C@@H]2CS[C@H](CO)O2)c(=O)n1 [LAMIVUDINE] | > 300

tested on: Human immunodeficiency virus 1; test: Antiviral activity against HIV1 isolate 220 harboring reverse transcriptase K70E/M184V mutant gene by phenosense assay relative to wild type; format: functional; conditions: not given; procedure, shortened: as §2

Row | Compound | fold change (FC)
11 | Nc1ccn([C@@H]2CS[C@H](CO)O2)c(=O)n1 [LAMIVUDINE] | >80

tested on: Human immunodeficiency virus 1; test: Antiviral activity against HIV1 isolate 153 harboring reverse transcriptase L74V mutant gene by phenosense assay relative to wild type; format: functional; conditions: not given; procedure, shortened: as §1

Row | Compound | fold change (FC)
12 | Nc1ccn([C@@H]2CS[C@H](CO)O2)c(=O)n1 [LAMIVUDINE] | 1.9

tested on: Human immunodeficiency virus 1; test: Antiviral activity against HIV1 isolate 066 harboring reverse transcriptase 184V mutant gene by phenosense assay; format: functional, organism-based; conditions: Human immunodeficiency virus 1, isolate 066; procedure, shortened: as §1

Row | Compound | EC50 [µM]
13 | Nc1ccn([C@@H]2CS[C@H](CO)O2)c(=O)n1 [LAMIVUDINE] | > 300

tested on: Human immunodeficiency virus 1; test: Antiviral activity against HIV1 isolate 185 harboring reverse transcriptase T215Y mutant gene by phenosense assay; format: functional, organism-based; conditions: Human immunodeficiency virus 1, isolate 185; procedure, shortened: as §1

Row | Compound | EC50 [µM]
14 | Nc1ccn([C@@H]2CS[C@H](CO)O2)c(=O)n1 [LAMIVUDINE] | 6.1

tested on: Human immunodeficiency virus 1; test: Antiviral activity against HIV1 isolate 217 harboring reverse transcriptase D67N/K70E/M184V mutant gene by phenosense assay; format: functional, organism-based; conditions: Human immunodeficiency virus 1, isolate 217; procedure, shortened: as §2

Row | Compound | EC50 [µM]
15 | Nc1ccn([C@@H]2CS[C@H](CO)O2)c(=O)n1 [LAMIVUDINE] | > 300

tested on: Human immunodeficiency virus 1; test: Antiviral activity against HIV1 isolate 160 harboring reverse transcriptase S68G/V75(I/T)/F77L/Y115F/F116Y /Q151M mutant gene by phenosense assay relative to wild type; format: functional; conditions: not given; procedure, shortened: as §1

Row | Compound | fold change (FC)
16 | Nc1ccn([C@@H]2CS[C@H](CO)O2)c(=O)n1 [LAMIVUDINE] | 24

tested on: Human immunodeficiency virus 1; test: Antiviral activity against HIV1 isolate 201 harboring reverse transcriptase M41L/L210W/T215Y mutant gene by phenosense assay; format: functional, organism-based; conditions: Human immunodeficiency virus 1, isolate 201; procedure, shortened: as §1

Row | Compound | EC50 [µM]
17 | Nc1ccn([C@@H]2CS[C@H](CO)O2)c(=O)n1 [LAMIVUDINE] | 5.9

tested on: Human immunodeficiency virus 1; test: Antiviral activity against HIV1 isolate 201 harboring reverse transcriptase M41L/L210W/T215Y mutant gene by phenosense assay relative to wild type; format: functional; conditions: not given; procedure, shortened: as §2

Row | Compound | fold change (FC)
18 | Nc1ccn([C@@H]2CS[C@H](CO)O2)c(=O)n1 [LAMIVUDINE] | 1.6

tested on: Human immunodeficiency virus 1; test: Antiviral activity against HIV1 isolate 206 harboring reverse transcriptase D67N/K70R mutant gene by phenosense assay relative to wild type; format: functional; conditions: not given; procedure, shortened: as §2

Row | Compound | fold change (FC)
19 | Nc1ccn([C@@H]2CS[C@H](CO)O2)c(=O)n1 [LAMIVUDINE] | 2.1

tested on: Human immunodeficiency virus 1; test: Antiviral activity against HIV1 isolate 069 harboring reverse transcriptase D67E/T69SSG/V75M/M184V/L210W/T215Y mutant gene by phenosense assay relative to wild type; format: functional; conditions: not given; procedure, shortened: as §1

Row | Compound | fold change (FC)
20 | Nc1ccn([C@@H]2CS[C@H](CO)O2)c(=O)n1 [LAMIVUDINE] | >80

tested on: Human immunodeficiency virus 1; test: Antiviral activity against HIV1 isolate 200 harboring reverse transcriptase M41L/L210W/T215Y mutant gene by phenosense assay; format: functional, organism-based; conditions: Human immunodeficiency virus 1, isolate 200; procedure, shortened: as §1

Row | Compound | EC50 [µM]
21 | Nc1ccn([C@@H]2CS[C@H](CO)O2)c(=O)n1 [LAMIVUDINE] | 10.3

tested on: Human immunodeficiency virus 1; test: Antiviral activity against HIV1 isolate 066 harboring reverse transcriptase 184V mutant gene by phenosense assay relative to wild type; format: functional; conditions: not given; procedure, shortened: as §1

Row | Compound | fold change (FC)
22 | Nc1ccn([C@@H]2CS[C@H](CO)O2)c(=O)n1 [LAMIVUDINE] | >80

tested on: Human immunodeficiency virus 1; test: Antiviral activity against HIV1 isolate 162 harboring reverse transcriptase A62V/V75I/F77L/Y115F/F116Y/Q151M/M184V mutant gene by phenosense assay relative to wild type; format: functional; conditions: not given; procedure, shortened: as §1

Row | Compound | fold change (FC)
23 | Nc1ccn([C@@H]2CS[C@H](CO)O2)c(=O)n1 [LAMIVUDINE] | >80

tested on: Human immunodeficiency virus 1; test: Antiviral activity against HIV1 isolate 180 harboring reverse transcriptase K65R mutant gene obtained as site-directed mutant of NL4-3 by phenosense assay; format: functional, organism-based; conditions: Human immunodeficiency virus 1, isolate 180; procedure, shortened: as §1

Row | Compound | EC50 [µM]
24 | Nc1ccn([C@@H]2CS[C@H](CO)O2)c(=O)n1 [LAMIVUDINE] | 43

tested on: Human immunodeficiency virus 1; test: Antiviral activity against HIV1 isolate 063 harboring reverse transcriptase M41L/D67N/K70R/M184V/L210W/T215Y/K219E mutant gene by phenosense assay; format: functional, organism-based; conditions: Human immunodeficiency virus 1, isolate 063; procedure, shortened: as §1

Row | Compound | EC50 [µM]
25 | Nc1ccn([C@@H]2CS[C@H](CO)O2)c(=O)n1 [LAMIVUDINE] | > 300

tested on: Human immunodeficiency virus 1; test: Antiviral activity against HIV1 isolate 185 harboring reverse transcriptase T215Y mutant gene by phenosense assay relative to wild type; format: functional; conditions: not given; procedure, shortened: as §1

Row | Compound | fold change (FC)
26 | Nc1ccn([C@@H]2CS[C@H](CO)O2)c(=O)n1 [LAMIVUDINE] | 1.6

tested on: Human immunodeficiency virus 1; test: Antiviral activity against HIV1 isolate 194 harboring reverse transcriptase M41L/T215Y/M184V mutant gene by phenosense assay relative to wild type; format: functional; conditions: not given; procedure, shortened: as §1

Row | Compound | fold change (FC)
27 | Nc1ccn([C@@H]2CS[C@H](CO)O2)c(=O)n1 [LAMIVUDINE] | >80

tested on: Human immunodeficiency virus 1; test: Antiviral activity against HIV1 isolate 174 harboring reverse transcriptase M184V mutant gene obtained as site-directed mutant of NL4-3 by phenosense assay relative to wild type; format: functional; conditions: not given; procedure, shortened: as §1

Row | Compound | fold change (FC)
28 | Nc1ccn([C@@H]2CS[C@H](CO)O2)c(=O)n1 [LAMIVUDINE] | >80

tested on: Human immunodeficiency virus 1; test: Antiviral activity against HIV1 isolate 166 harboring reverse transcriptase L74V mutant gene obtained as site-directed mutant of NL4-3 by phenosense assay relative to wild type; format: functional; conditions: not given; procedure, shortened: as §1

Row | Compound | fold change (FC)
29 | Nc1ccn([C@@H]2CS[C@H](CO)O2)c(=O)n1 [LAMIVUDINE] | 1.6

tested on: Human immunodeficiency virus 1; test: Antiviral activity against HIV1 isolate 215 harboring reverse transcriptase D67N/K70E mutant gene by phenosense assay relative to wild type; format: functional; conditions: not given; procedure, shortened: as §2

Row | Compound | fold change (FC)
30 | Nc1ccn([C@@H]2CS[C@H](CO)O2)c(=O)n1 [LAMIVUDINE] | 2.9

tested on: Human immunodeficiency virus 1; test: Antiviral activity against HIV1 isolate 057 expressing wild type reverse transcriptase gene by phenosense assay; format: functional, organism-based; conditions: Human immunodeficiency virus 1, isolate 057
Procedure, shortened: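 In the PhenoSense recombinant virus assay, virus was tested against increasing drug concentrations. EC50 came from the inhibition curve and was compared with a drug-sensitive reference virus.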

Row | Compound | EC50 [µM]
31 | Nc1ccn([C@@H]2CS[C@H](CO)O2)c(=O)n1 [LAMIVUDINE] | 4.4

tested on: Human immunodeficiency virus 1; test: Antiviral activity against HIV1 isolate 212 harboring reverse transcriptase L210W/T215Y mutant gene by phenosense assay relative to wild type; format: functional; conditions: not given; procedure, shortened: as §2

Row | Compound | fold change (FC)
32 | Nc1ccn([C@@H]2CS[C@H](CO)O2)c(=O)n1 [LAMIVUDINE] | 1.9

tested on: Human immunodeficiency virus 1; test: Antiviral activity against HIV1 isolate 204 harboring reverse transcriptase M41L/L210W/T215Y/M184V mutant gene by phenosense assay relative to wild type; format: functional; conditions: not given; procedure, shortened: as §2

Row | Compound | fold change (FC)
33 | Nc1ccn([C@@H]2CS[C@H](CO)O2)c(=O)n1 [LAMIVUDINE] | >80

tested on: Human immunodeficiency virus 1; test: Antiviral activity against HIV1 isolate 063 harboring reverse transcriptase M41L/D67N/K70R/M184V/L210W/T215Y/K219E mutant gene by phenosense assay relative to wild type; format: functional; conditions: not given; procedure, shortened: as §1

Row | Compound | fold change (FC)
34 | Nc1ccn([C@@H]2CS[C@H](CO)O2)c(=O)n1 [LAMIVUDINE] | >80

tested on: Human immunodeficiency virus 1; test: Antiviral activity against HIV1 isolate 211 harboring reverse transcriptase D67N/K70R/T215F/K219E/M184V mutant gene by phenosense assay; format: functional, organism-based; conditions: Human immunodeficiency virus 1, isolate 211; procedure, shortened: as §2

Row | Compound | EC50 [µM]
35 | Nc1ccn([C@@H]2CS[C@H](CO)O2)c(=O)n1 [LAMIVUDINE] | > 300
